According to ChEMBL document CHEMBL1142891, “Lead discovery and optimization of T-type calcium channel blockers” (Bioorg Med Chem, 2007):

Key:
Type in all cases: cell-based
[1] = molecular target: T1, Voltage-dependent T-type calcium channel subunit alpha-1G (Homo sapiens, UniProt O43497); assay: Inhibition of T type calcium channel subunit alpha1G expressed in HEK293 cells assessed as effect on KCl-induced increase in intracellular calcium level at 10 uM by FDSS assay
In short: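 HEK293 cells stably co-expressing α1G and Kir2.1 were plated at 40,000 cells/well and used the next day. Loaded 60 min at room temperature with 5 µM fluo3/AM plus 0.001% Pluronic F-127 in HEPES buffer (1.8 mM CaCl2, pH 7.4). Depolarized with 70 mM KCl in buffer containing 10 mM CaCl2; the rise in intracellular Ca2+ was read by fluorescence.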

[2] = molecular target: T1, Voltage-dependent T-type calcium channel subunit alpha-1G; assay: Inhibition of T type calcium channel subunit alpha-1G expressed in HEK293 cells assessed as effect on T-type calcium currents at 10 uM by patch clamp method
[3] = molecular target: T1, Voltage-dependent T-type calcium channel subunit alpha-1G; assay: Inhibition of T type calcium channel subunit alpha-1G expressed in HEK293 cells assessed as effect on T-type calcium currents by patch clamp method
In short: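 Whole-cell patch clamp on HEK293 cells expressing α1G. Electrodes of 3-4 MΩ held internal solution (mM): 130 KCl, 11 EGTA, 5 Mg-ATP, 10 HEPES, pH 7.4. External solution (mM): 140 NaCl, 2 CaCl2, 10 HEPES, 10 glucose, pH 7.4. Currents evoked every 15 s by a 50 ms step from -100 to -30 mV. Read-out was peak current; IC50 from dose-response fits.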

[4] = molecular target: Voltage-dependent T-type calcium channel subunit alpha-1H (Homo sapiens) (UniProt O95180); assay: Inhibition of T type calcium channel subunit alpha-1H expressed in Xenopus oocytes at 100 uM by FDSS assay; settings: Oocyte
Sequence of Voltage-dependent T-type calcium channel subunit alpha-1H (Homo sapiens) (O95180 whole entry): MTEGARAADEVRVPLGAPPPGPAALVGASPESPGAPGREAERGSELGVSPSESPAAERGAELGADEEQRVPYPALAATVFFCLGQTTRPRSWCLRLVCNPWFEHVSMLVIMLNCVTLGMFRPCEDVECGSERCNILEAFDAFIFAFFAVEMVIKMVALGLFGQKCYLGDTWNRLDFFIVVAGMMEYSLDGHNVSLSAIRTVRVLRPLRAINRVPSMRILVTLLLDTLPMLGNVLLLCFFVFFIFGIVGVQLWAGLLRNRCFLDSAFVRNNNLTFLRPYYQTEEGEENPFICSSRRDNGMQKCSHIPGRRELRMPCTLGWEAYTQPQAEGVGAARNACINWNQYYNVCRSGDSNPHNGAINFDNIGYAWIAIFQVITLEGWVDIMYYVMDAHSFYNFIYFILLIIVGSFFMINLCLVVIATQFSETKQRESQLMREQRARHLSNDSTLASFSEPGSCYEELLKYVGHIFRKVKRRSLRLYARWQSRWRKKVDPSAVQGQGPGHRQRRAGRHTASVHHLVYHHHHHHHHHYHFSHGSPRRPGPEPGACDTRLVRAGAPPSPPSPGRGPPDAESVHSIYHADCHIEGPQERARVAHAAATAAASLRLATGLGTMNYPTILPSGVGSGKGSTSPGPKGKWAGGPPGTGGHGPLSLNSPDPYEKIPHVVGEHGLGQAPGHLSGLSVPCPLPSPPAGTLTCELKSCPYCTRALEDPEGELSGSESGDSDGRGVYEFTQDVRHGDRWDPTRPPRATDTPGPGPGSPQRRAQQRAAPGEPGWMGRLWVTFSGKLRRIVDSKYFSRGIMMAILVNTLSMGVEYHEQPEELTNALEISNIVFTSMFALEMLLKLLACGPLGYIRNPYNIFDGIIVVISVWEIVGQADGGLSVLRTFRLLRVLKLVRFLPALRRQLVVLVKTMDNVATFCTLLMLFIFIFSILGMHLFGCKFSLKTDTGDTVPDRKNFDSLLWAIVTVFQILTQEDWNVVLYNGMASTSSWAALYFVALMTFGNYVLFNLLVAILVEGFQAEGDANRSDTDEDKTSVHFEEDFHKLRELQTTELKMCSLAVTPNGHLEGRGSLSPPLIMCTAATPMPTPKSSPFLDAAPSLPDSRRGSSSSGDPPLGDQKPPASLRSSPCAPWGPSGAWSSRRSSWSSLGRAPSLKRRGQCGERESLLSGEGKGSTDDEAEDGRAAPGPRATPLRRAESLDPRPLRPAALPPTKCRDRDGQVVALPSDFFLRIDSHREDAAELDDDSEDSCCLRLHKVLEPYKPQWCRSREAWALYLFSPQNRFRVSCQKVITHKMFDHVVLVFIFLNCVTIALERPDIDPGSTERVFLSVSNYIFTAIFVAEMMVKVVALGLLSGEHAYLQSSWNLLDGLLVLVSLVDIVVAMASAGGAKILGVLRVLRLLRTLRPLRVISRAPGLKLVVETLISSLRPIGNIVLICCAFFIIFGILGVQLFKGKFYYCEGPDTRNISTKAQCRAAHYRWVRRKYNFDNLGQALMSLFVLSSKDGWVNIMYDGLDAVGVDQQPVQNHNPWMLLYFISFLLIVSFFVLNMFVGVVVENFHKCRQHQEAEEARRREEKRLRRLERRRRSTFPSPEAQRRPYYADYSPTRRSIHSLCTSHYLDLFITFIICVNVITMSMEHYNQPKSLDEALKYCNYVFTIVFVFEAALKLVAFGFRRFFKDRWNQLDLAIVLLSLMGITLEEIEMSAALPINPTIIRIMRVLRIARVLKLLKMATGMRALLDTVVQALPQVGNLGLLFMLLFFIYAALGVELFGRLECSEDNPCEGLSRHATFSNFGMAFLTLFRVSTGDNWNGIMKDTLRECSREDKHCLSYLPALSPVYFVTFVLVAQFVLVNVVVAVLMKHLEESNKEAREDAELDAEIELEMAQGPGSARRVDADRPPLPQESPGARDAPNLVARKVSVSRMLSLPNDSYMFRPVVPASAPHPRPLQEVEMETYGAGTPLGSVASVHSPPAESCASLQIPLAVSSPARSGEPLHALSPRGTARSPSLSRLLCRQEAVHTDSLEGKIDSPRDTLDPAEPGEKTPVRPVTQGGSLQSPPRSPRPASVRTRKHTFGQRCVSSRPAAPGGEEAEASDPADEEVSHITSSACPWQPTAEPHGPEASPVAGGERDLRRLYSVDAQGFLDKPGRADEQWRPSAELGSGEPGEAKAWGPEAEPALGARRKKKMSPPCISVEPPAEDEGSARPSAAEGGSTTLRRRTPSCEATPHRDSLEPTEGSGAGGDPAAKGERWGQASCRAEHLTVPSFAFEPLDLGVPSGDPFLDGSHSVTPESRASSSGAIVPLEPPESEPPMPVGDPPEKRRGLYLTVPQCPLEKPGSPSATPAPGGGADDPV

T1 sequence (O43497 whole entry): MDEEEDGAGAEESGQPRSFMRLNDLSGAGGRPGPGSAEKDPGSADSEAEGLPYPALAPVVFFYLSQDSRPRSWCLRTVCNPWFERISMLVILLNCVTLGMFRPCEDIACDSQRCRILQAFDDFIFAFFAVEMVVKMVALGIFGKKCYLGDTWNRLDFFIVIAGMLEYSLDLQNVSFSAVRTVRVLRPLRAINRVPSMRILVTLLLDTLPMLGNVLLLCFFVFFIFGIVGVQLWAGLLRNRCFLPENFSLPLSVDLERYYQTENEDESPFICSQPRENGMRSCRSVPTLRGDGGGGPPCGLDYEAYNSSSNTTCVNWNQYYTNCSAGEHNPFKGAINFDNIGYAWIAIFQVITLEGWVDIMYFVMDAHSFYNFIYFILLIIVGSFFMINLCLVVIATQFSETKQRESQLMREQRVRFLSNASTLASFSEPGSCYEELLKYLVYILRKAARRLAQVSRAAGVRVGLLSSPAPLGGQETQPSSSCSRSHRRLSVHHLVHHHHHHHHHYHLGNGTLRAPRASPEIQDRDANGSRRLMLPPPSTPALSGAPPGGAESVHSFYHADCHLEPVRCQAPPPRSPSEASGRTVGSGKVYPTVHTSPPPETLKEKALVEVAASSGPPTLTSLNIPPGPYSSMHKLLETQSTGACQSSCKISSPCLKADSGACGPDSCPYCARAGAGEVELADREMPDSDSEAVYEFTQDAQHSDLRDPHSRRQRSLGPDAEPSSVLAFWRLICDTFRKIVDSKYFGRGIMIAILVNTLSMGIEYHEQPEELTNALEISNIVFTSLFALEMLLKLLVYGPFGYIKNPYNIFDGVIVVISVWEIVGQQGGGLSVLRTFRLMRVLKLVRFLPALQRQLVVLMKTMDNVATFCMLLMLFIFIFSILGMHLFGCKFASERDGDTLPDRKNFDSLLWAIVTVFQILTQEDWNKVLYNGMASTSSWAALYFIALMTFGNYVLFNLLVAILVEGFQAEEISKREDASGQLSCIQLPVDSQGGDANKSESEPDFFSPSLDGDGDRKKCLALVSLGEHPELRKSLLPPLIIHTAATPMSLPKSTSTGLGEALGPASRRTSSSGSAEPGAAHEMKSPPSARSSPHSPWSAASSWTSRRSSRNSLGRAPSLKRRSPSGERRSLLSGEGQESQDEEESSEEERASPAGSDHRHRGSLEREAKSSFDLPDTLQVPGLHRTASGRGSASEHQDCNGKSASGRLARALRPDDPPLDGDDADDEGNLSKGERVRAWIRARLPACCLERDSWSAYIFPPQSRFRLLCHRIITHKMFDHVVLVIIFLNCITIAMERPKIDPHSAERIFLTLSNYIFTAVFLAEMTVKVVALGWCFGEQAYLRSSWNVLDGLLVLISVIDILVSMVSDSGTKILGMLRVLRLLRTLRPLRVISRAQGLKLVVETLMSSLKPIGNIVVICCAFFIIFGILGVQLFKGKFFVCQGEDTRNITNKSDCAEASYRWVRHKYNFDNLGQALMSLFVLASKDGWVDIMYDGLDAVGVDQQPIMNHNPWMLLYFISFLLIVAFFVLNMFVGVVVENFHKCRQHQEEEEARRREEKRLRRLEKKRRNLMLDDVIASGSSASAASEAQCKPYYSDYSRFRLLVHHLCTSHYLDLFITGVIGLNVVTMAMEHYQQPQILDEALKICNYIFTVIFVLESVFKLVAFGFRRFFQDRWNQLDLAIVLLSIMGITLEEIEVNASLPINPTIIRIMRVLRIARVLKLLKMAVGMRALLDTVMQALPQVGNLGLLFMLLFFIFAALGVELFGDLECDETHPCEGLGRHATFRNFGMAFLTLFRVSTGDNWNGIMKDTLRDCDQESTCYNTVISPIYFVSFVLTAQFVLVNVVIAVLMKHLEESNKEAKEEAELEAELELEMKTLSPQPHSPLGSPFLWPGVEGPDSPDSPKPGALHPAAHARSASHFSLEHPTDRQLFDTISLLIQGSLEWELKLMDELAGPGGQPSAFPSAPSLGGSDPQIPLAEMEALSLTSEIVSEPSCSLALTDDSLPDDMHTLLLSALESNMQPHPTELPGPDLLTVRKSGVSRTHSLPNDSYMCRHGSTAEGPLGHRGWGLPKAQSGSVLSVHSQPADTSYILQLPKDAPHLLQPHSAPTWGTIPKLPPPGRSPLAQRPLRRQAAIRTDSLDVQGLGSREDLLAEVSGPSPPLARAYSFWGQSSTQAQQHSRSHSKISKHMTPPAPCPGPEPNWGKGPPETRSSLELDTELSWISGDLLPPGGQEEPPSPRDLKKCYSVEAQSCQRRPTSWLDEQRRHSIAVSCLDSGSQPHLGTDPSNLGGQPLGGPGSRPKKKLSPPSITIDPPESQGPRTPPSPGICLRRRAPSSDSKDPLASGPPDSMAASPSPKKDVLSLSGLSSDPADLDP

| SMILES | inhibition [1] [%] | inhibition [2] [%] | IC50 [3] [nM] | inhibition [4] [%] |
| --- | --- | --- | --- | --- |
| O=C(CCCN1CCN(Cc2cccc(Cl)c2)CC1)Nc1ccc(F)cc1F | 30.2 |  |  |  |
| O=C(CCCN1CCN(c2ccccc2Cl)CC1)Nc1cc(Cl)c(Cl)c(Cl)c1 | 13.6 |  |  |  |
| O=C(CCCN1CCN(Cc2ccc(Cl)cc2)CC1)Nc1ccc(Cl)cc1Cl | 61.3 | 91.1 | 280 |  |
| O=C(CN1CCN(C(=O)CCCCN2CCN(Cc3ccccc3)CC2)CC1)Nc1ccccc1Cl | 15.9 |  |  |  |
| O=C(CCCN1CCN(c2ccc(F)cc2)CC1)Nc1cc(Cl)c(Cl)c(Cl)c1 | 20.7 |  |  |  |
| O=C(CCCN1CCN(Cc2ccc(Cl)cc2)CC1)Nc1cc(Cl)c(Cl)c(Cl)c1 | 27.5 |  |  |  |
| O=C(CCCN1CCN(Cc2c(F)cccc2Cl)CC1)Nc1ccc(F)cc1F | 38.9 |  |  |  |
| COc1ccccc1N1CCN(CCCC(=O)Nc2ccc(F)cc2F)CC1 | 33 |  |  |  |
| O=C(CCCN1CCN(Cc2c(F)cccc2Cl)CC1)Nc1cc(Cl)c(Cl)c(Cl)c1 | 35.1 |  |  |  |
| O=C(CCCN1CCN(Cc2cccc(Cl)c2)CC1)Nc1ccc(Cl)cc1Cl | 50.8 | 87.3 | 1480 |  |
| O=C(CCCN1CCN(c2ccccc2)CC1)Nc1ccc(Cl)cc1 | 30.4 | 75.1 | 4470 |  |
| O=C(CCN1CCN(c2ccccc2Cl)CC1)Nc1ccc(F)cc1F | 28.4 |  |  |  |
| O=C(CN1CCN(C(=O)CCCCN2CCN(c3ccccc3F)CC2)CC1)Nc1ccccc1Cl | 22.1 |  |  |  |
| CCN1CCN(CCCCC(=O)N2CCN(CC(=O)Nc3cccc(Cl)c3)CC2)CC1 |  |  |  | 71.6 |
| O=C(CCCN1CCN(Cc2ccc(Cl)c(Cl)c2)CC1)Nc1ccc(F)cc1F | 59.9 |  |  |  |
| O=C(CCCN1CCN(c2ccccc2)CC1)Nc1ccc(Cl)cc1Cl | 38.5 | 76.2 | 4210 |  |
| O=C(CCN1CCN(c2ccccc2)CC1)Nc1ccc(F)cc1F | 33.2 |  |  |  |
| O=C(CN1CCN(C(=O)CCCCN2CCN(Cc3cccc(Cl)c3)CC2)CC1)Nc1ccccc1Cl | 40.9 |  |  |  |
| O=C(CCN1CCN(Cc2ccc(Cl)c(Cl)c2)CC1)Nc1ccc(F)cc1F | 34.6 |  |  |  |
| O=C(CCCCN1CCN(Cc2cccc(Cl)c2)CC1)N1CCN(c2ccccc2F)CC1 | 48.8 | 87.1 | 2440 |  |
| O=C(CCN1CCN(Cc2c(F)cccc2Cl)CC1)Nc1ccc(F)cc1F | 29.7 |  |  |  |
| O=C(CCCN1CCN(Cc2ccc(Cl)c(Cl)c2)CC1)Nc1ccc(Cl)cc1Cl | 47.6 | 94.4 | 750 |  |
| O=C(CCCCN1CCN(Cc2ccc(Cl)c(Cl)c2)CC1)N1CCN(c2ccccc2)CC1 | 56.2 | 73.8 | 2910 |  |
| O=C(CCCN1CCN(c2cccc(Cl)c2)CC1)Nc1cc(Cl)c(Cl)c(Cl)c1 | 16.8 |  |  |  |
| O=C(CCCN1CCN(Cc2c(F)cccc2Cl)CC1)Nc1ccc(Cl)cc1Cl | 49.6 | 89.6 | 2400 |  |
| O=C(CCN1CCN(Cc2ccccc2)CC1)Nc1ccc(F)cc1F | 21.1 |  |  |  |
| O=C(CN1CCN(C(=O)CCCCN2CCN(c3ccc(F)cc3)CC2)CC1)Nc1ccccc1Cl | 34.9 |  |  |  |

| SMILES | inhibition [1] [%] | inhibition [2] [%] | IC50 [3] [nM] | inhibition [4] [%] |
| --- | --- | --- | --- | --- |
| O=C(CCCCN1CCN(Cc2ccc(Cl)cc2)CC1)N1CCN(c2ccccc2F)CC1 | 48.3 | 89.7 | 1810 |  |
| O=C(CN1CCN(C(=O)CCCCN2CCN(c3ccccc3)CC2)CC1)Nc1ccccc1Cl | 25.2 |  |  |  |
| O=C(CCCN1CCN(Cc2ccccc2)CC1)Nc1ccc(Cl)cc1Cl | 44.9 | 79.3 | 3140 |  |
| O=C(CCCN1CCN(Cc2ccc(Cl)cc2)CC1)Nc1ccc(Cl)cc1 | 33.6 | 92.6 | 370 |  |
| O=C(CCCN1CCN(c2ccccc2)CC1)Nc1cc(Cl)c(Cl)c(Cl)c1 | 38.3 |  |  |  |
| O=C(CN1CCN(C(=O)CCCCN2CCN(Cc3ccc(Cl)cc3)CC2)CC1)Nc1ccccc1Cl | 26.2 |  |  |  |
| O=C(CCN1CCN(Cc2cccc(Cl)c2)CC1)Nc1ccc(F)cc1F | 34.7 |  |  |  |
| O=C(CCCN1CCN(c2ccccc2)CC1)Nc1ccc(F)cc1F | 36.8 |  |  |  |
| O=C(CCN1CCN(c2ccc(F)cc2)CC1)Nc1ccc(F)cc1F | 29.7 |  |  |  |
| COc1cccc(N2CCN(CCCC(=O)Nc3ccc(Cl)cc3Cl)CC2)c1 | 44.2 | 80.3 | 3810 |  |
| CN1CCN(CCCCC(=O)N2CCN(CC(=O)Nc3cccc(C(F)(F)F)c3)CC2)CC1 |  |  |  | < 1 |
| O=C(CN1CCN(C(=O)CCCCN2CCN(c3ccccc3)CC2)CC1)Nc1cccc(Cl)c1 |  |  |  | 75.3 |
| COc1cccc(N2CCN(CCCCC(=O)N3CCN(CC(=O)Nc4ccccc4Cl)CC3)CC2)c1 | 26.1 |  |  |  |
| CCN1CCN(CCCCC(=O)N2CCN(CC(=O)Nc3cccc(C(F)(F)F)c3)CC2)CC1 |  |  |  | 23.6 |
| COc1ccccc1N1CCN(CCCC(=O)Nc2cc(Cl)c(Cl)c(Cl)c2)CC1 | 33.7 |  |  |  |
| O=C(CCCN1CCN(c2ccccc2F)CC1)Nc1ccc(F)cc1F | 32.2 |  |  |  |
| COc1ccccc1N1CCN(CCCC(=O)Nc2ccc(Cl)cc2Cl)CC1 | 42.7 | 79.1 | 3340 |  |
| COc1cccc(N2CCN(CCCC(=O)Nc3ccc(Cl)cc3)CC2)c1 | 40.6 | 84.1 | 2780 |  |
| N#Cc1ccccc1N1CCN(CCCCC(=O)N2CCN(CC(=O)Nc3ccccc3Cl)CC2)CC1 | 7.38 |  |  |  |
| O=C(CN1CCN(C(=O)CCCCN2CCN(c3ccccc3)CC2)CC1)Nc1cccc(C(F)(F)F)c1 |  |  |  | 53 |
| O=C(CCCN1CCN(c2ccccc2Cl)CC1)Nc1ccc(Cl)cc1 | 37.3 | 60.5 | 6010 |  |
| O=C(CCCN1CCN(Cc2ccccc2)CC1)Nc1ccc(Cl)cc1 | 30.8 | 78 | 3520 |  |
| O=C(CCCN1CCN(Cc2ccc3c(c2)OCO3)CC1)Nc1ccc(Cl)cc1Cl | 49.8 | 88.1 | 1670 |  |
| O=C(CCCCN1CCN(Cc2ccc(Cl)c(Cl)c2)CC1)Nc1ccccc1Cl | 55.9 | 91 | 1010 |  |
| O=C(CCCN1CCN(Cc2ccc(Cl)cc2)CC1)Nc1ccc(F)cc1F | 48 |  |  |  |
| O=C(CCCN1CCN(Cc2ccc3c(c2)OCO3)CC1)Nc1ccc(Cl)cc1 | 33.4 | 81.9 | 2730 |  |
| O=C(CCCN1CCN(Cc2cccc(Cl)c2)CC1)Nc1ccc(Cl)cc1 | 38.3 | 92.4 | 1800 |  |

| SMILES | inhibition [1] [%] | inhibition [2] [%] | IC50 [3] [nM] | inhibition [4] [%] |
| --- | --- | --- | --- | --- |
| O=C(CCN1CCN(Cc2ccc(Cl)cc2)CC1)Nc1ccc(F)cc1F | 33.2 |  |  |  |
| COc1cccc(N2CCN(CCCC(=O)Nc3cc(Cl)c(Cl)c(Cl)c3)CC2)c1 | 21.6 |  |  |  |
| COc1ccccc1N1CCN(CCCC(=O)Nc2ccc(Cl)cc2)CC1 | 51.8 | 84.3 | 2610 |  |
| O=C(CCCN1CCN(c2ccc(Cl)cc2)CC1)Nc1ccc(Cl)cc1 | 48.3 | 94.6 | 2640 |  |
| O=C(CCCN1CCN(Cc2cccc(Cl)c2)CC1)Nc1cc(Cl)c(Cl)c(Cl)c1 | 37 |  |  |  |
| O=C(CCN1CCN(c2cccc(Cl)c2)CC1)Nc1ccc(F)cc1F | 26.4 |  |  |  |
| O=C(CCCCN1CCN(Cc2ccc(Cl)cc2)CC1)N1CCN(c2ccccc2)CC1 | 50.4 | 79.7 | 3400 |  |
| O=C(CCCN1CCN(c2ccc(F)cc2)CC1)Nc1ccc(F)cc1F | 38.1 |  |  |  |
| CN1CCN(CCCCC(=O)N2CCN(CC(=O)Nc3cccc(Cl)c3)CC2)CC1 |  |  |  | < 1 |
| O=C(CCCN1CCN(Cc2ccccc2)CC1)Nc1cc(Cl)c(Cl)c(Cl)c1 | 49.4 |  |  |  |
| O=C(CCN1CCN(c2ccccc2F)CC1)Nc1ccc(F)cc1F | 30.3 |  |  |  |
| O=C(CCCCN1CCN(c2cccc(Cl)c2)CC1)Nc1ccccc1Cl | 54 | 93.2 | 1910 |  |
| O=C(CCCN1CCN(c2cccc(Cl)c2)CC1)Nc1ccc(Cl)cc1Cl | 38.1 | 95.4 | 1010 |  |
| CCN1CCN(CCCCC(=O)N2CCN(CC(=O)Nc3cccc(C)c3)CC2)CC1 | -1.36 |  |  |  |
| O=C(CCCN1CCN(c2cccc(Cl)c2)CC1)Nc1ccc(F)cc1F | 51 |  |  |  |
| O=C(CCCN1CCN(Cc2ccccc2)CC1)Nc1ccc(F)cc1F | 23.2 |  |  |  |
| COc1cccc(N2CCN(CCC(=O)Nc3ccc(F)cc3F)CC2)c1 | 29.5 |  |  |  |
| O=C(CCCN1CCN(c2ccccc2Cl)CC1)Nc1ccc(F)cc1F | 42 |  |  |  |
| COc1ccccc1N1CCN(CCC(=O)Nc2ccc(F)cc2F)CC1 | 37.1 |  |  |  |
| O=C(CCCN1CCN(c2ccccc2F)CC1)Nc1ccc(Cl)cc1 | 36.1 | 79.2 | 3630 |  |
| O=C(CCCN1CCN(c2ccc(F)cc2)CC1)Nc1ccc(Cl)cc1 | 32.5 | 76.1 | 3490 |  |
| O=C(CCCN1CCN(c2ccccc2F)CC1)Nc1ccc(Cl)cc1Cl | 27.4 |  |  |  |
| O=C(CCCN1CCN(Cc2c(F)cccc2Cl)CC1)Nc1ccc(Cl)cc1 | 39.8 | 72.8 | 3270 |  |
| COc1cccc(N2CCN(CCCC(=O)Nc3ccc(F)cc3F)CC2)c1 | 40.6 |  |  |  |
| O=C(CCCN1CCN(c2ccccc2F)CC1)Nc1cc(Cl)c(Cl)c(Cl)c1 | 20.1 |  |  |  |
